From ChEMBL document CHEMBL3585257, “Structure-Activity Relationship Studies of 3-epi-Deoxynegamycin Derivatives as Potent Readthrough Drug Candidates” (ACS Med Chem Lett, 2015)
In brackets after ≈: the same amount, converted by molar mass.

Tests used:
COS-7 [1] = assay: (§1) Mutation read through activity in african green monkey COS7 cells transfected with dual-reporter plasmid encoding beta-galactosidase and luciferase genes connected with TGA-containing mouse mdx gene exon 23 nucleotide sequence as premature termination codon assessed as ratio of luciferase activity to beta-galactosidase activity at 200 uM incubated for 48 hrs at 37 degC relative to basal level; type: functional, Chlorocebus aethiops
How it was run: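 COS-7 cells transfected with a dual-reporter plasmid: constitutive β-galactosidase upstream of a TGA premature stop codon, luciferase downstream. Compounds tested at 200 μM. Lysate luciferase/β-galactosidase activity ratio expressed relative to untreated (D-MEM) basal level = 1; some series normalized to a reference compound instead. Triplicate, mean ± SD.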

[2] = Drug metabolism in presence of porcine liver esterase assessed as (S)-2-[2-(3,5-Diaminopentanoyl)-1-methylhydrazinyl]acetic acid.2TFA formation in 100 mM pH 7.4 phosphate buffer at 37 degC incubated for 1 to 4 hrs; type: physicochemical; settings: pig, isolated protein
[3] = Drug metabolism in presence of porcine liver esterase assessed as (S)-2-[2-(3,5-Diaminopentanoyl)-1-methylhydrazinyl]acetic acid.2TFA formation in 100 mM pH 7.4 phosphate buffer at 37 degC; settings: pig, isolated protein, TDE = time-dependent effect
COS-7 [4] = assay: as §1, with “20” for “200”; type: functional, Chlorocebus aethiops
[5] = Mutation read through activity in human cell-free protein synthesis system containing beta-galactosidase and luciferase genes connected with TGA-containing mouse mdx gene exon 23 nucleotide sequence as premature termination codon assessed as ratio of luciferase activity to beta-galactosidase activity at 20 uM incubated at 37 degC for 3 hrs relative to basal level
How it was run: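 Cell-free translation of the β-galactosidase–TGA–luciferase dual reporter with compound at 20 μM. Readthrough given as luciferase/β-galactosidase ratio relative to no-compound control (= 1). n = 3, mean ± SD.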

[6] = Stability in absence of porcine liver esterase assessed as compound remaining in 100 mM pH 7.4 phosphate buffer at 37 degC after 6 hrs; type: physicochemical; settings: phosphate buffer without porcine liver esterase, read-out: Stability
How it was run: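 Ester incubated without esterase in 100 mM phosphate buffer, pH 7.4, at 37 °C for 6 h. Percent compound remaining measured by RP-HPLC.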

COS-7 [7] = assay: as §1, with “activity at 25 to 200 uM” for “activity at 200 uM”; type: functional, cell-based; settings: Chlorocebus aethiops
Staphylococcus aureus = assay: Toxicity against Staphylococcus aureus NBRC13276; type: functional
Escherichia coli = assay: Toxicity against Escherichia coli NBRC3972; type: functional

SMILES | Ratio (COS-7 [1]) | also measured
CN(CC(=O)O)NC(=O)[C@@H](N)CCN | 1.07 | 
CN(CC(=O)OCc1ccccc1Cl)NC(=O)C[C@@H](N)CCN | 3.34 | 
CN(CC(=O)OCc1ccccc1)NC(=O)C[C@@H](N)CCN | 4.04 | 
CN(CC(=O)OCc1ccc([N+](=O)[O-])cc1)NC(=O)C[C@@H](N)CCN | 3.05 | 
CN(CC(=O)OCc1cccc([N+](=O)[O-])c1)NC(=O)C[C@@H](N)CCN | 3.21 | 
CN(CC(=O)O)NC(=O)[C@@H](N)CCCCN | 1.01 | 
CCOC(=O)CN(C)NC(=O)C[C@@H](N)CCN | 2.08 | 
CN(CC(=O)O)NC(=O)C[C@H](N)C[C@@H](O)CN [NEGAMYCIN] | 1.81 | 
CN(CC(=O)OCc1ccc(Br)cc1)NC(=O)C[C@@H](N)CCN | 2.98 | 
CN(CC(=O)OCc1cccc(Br)c1)NC(=O)C[C@@H](N)CCN | 3.75 | 
CN(CC(=O)OCc1ccccc1Br)NC(=O)C[C@@H](N)CCN | 3.83 | 
CN(CC(=O)NCc1ccccc1)NC(=O)C[C@@H](N)CCN | 0.8 | 
CN(CC(=O)O)NC(=O)[C@@H](N)CN | 1.3 | 
CN(CC(=O)OCc1cccc(Cl)c1)NC(=O)C[C@@H](N)CCN | 4.9 | Drug metabolism [2]: metabolite_detected; Drug metabolism [3]: tde; Ratio (COS-7 [4]): 3.58; Ratio [5]: 1.23; remaining at 6 h [6]: 94%
COc1ccccc1COC(=O)CN(C)NC(=O)C[C@@H](N)CCN | 3.1 | 
COc1cccc(COC(=O)CN(C)NC(=O)C[C@@H](N)CCN)c1 | 3.71 | 
CN(CC(=O)O)NC(=O)C[C@@H](N)CCN | 4.28 | Activity (COS-7 [7]): Dose-dependent effect; MIC (Staphylococcus aureus): 1020 µg/mL (≈ 4.69 mM); MIC (Escherichia coli): ≥ 1020 µg/mL; Ratio (COS-7 [4]): 3.1; Ratio [5]: 2.72
CN(CC(=O)O)NC(=O)C[C@@H](N)CCCCN | 2.05 | 
CN(CC(=O)OCc1ccccc1[N+](=O)[O-])NC(=O)C[C@@H](N)CCN | 4.51 | 
COc1ccc(COC(=O)CN(C)NC(=O)C[C@@H](N)CCN)cc1 | 3.25 | 
CN[C@@H]1[C@@H](O)[C@@H](O[C@@H]2[C@@H](O)[C@H](O[C@H]3O[C@H]([C@@H](C)O)[C@@H](O)[C@H](O)[C@H]3N)[C@@H](N)C[C@H]2N)OC[C@]1(C)O [GENETICIN] | 6.65 | 
CN(CC(=O)OCc1ccc(Cl)cc1)NC(=O)C[C@@H](N)CCN | 4.21 | 
CCNC(=O)CN(C)NC(=O)C[C@@H](N)CCN | 1.42 | 
CN(CC(=O)O)NC(=O)CC(N)CN (single isomer, unassigned) | 1.49 | 
CN(CC(=O)O)NC(=O)C[C@@H](N)CCCN | 2.94 | 
CN(CC(=O)O)NC(=O)[C@@H](N)CCCN | 0.99 | 
